Experimental data as given in ChEMBL document CHEMBL1122502, “9-acridinyl and 2-methoxy-6-chloro-9-acridinyl derivatives of aliphatic di-, tri-, and tetraamines. Chemistry, cytostatic activity, and schistosomicidal activity” (1983).

Assays:
Type in all cases: functional, Mus musculus
[1] = In vitro for cytostatic activity against Cloudman melanoma S91 cells at 1.0 uM concentration.
Outline: (§1)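 Cloudman melanoma S91 cells (doubling time 36 h), 0.1×10^6 per flask, pre-grown 72 h at 37 °C in Ham's F10 with 15% horse serum, 2.5% fetal bovine serum, 8 mM glutamine, penicillin and streptomycin. Medium then replaced with compound at final 0.1, 0.5 or 1.0 μM, with 0.1% DMSO in test and control. After 72 h more, cells trypsinized and counted. Triplicate cultures; cell number given as % of control.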

[2] = Compound was tested in vitro for cytostatic activity against Cloudman melanoma S91 cells at 0.1 uM concentration; outline: as §1
[3] = Compound was tested in vitro for cytostatic activity against Cloudman melanoma S91 cells at 0.5 uM concentration; outline: as §1

Row | Structure (SMILES) | Cell number (% of control) [1] [%] | Cell number (% of control) [2] [%] | Control [3] [%]
1 | Cl.Cl.c1ccc2c(NCCN3CCNCC3)c3ccccc3nc2c1 | 30 |  | 
2 | CCNCCCCCCNc1c2ccccc2nc2ccccc12.Cl.Cl | 7 | 102 | 
3 | COc1ccc2nc3cc(Cl)ccc3c(NCCCCCCCCNc3c4ccccc4nc4ccccc34)c2c1.Cl.Cl.Cl | 44 |  | 
4 | COc1ccc2nc3cc(Cl)ccc3c(NCCCCCCCCN)c2c1.Cl.Cl.Cl | 86 |  | 
5 | Cl.Cl.c1ccc2c(NCCCCCCNc3c4ccccc4nc4ccccc34)c3ccccc3nc2c1 | 39 |  | 
6 | COc1ccc2nc3cc(Cl)ccc3c(NCCCCCCN)c2c1.Cl.Cl.Cl | 105 | 105 | 
7 | COc1ccc2nc3cc(Cl)ccc3c(NCCCCCCNc3c4ccccc4nc4ccccc34)c2c1.Cl.Cl.Cl | 49 |  | 
8 | COc1ccc2nc3cc(Cl)ccc3c(NCCCCCCNc3c4ccc(Cl)cc4nc4ccc(OC)cc34)c2c1.Cl.Cl.Cl.Cl | 83 |  | 
9 | COc1ccc2nc3cc(Cl)ccc3c(NCCCN3CCN(CCCN)CC3)c2c1.Cl | 78 |  | 
10 | COc1ccc2nc3cc(Cl)ccc3c(NCCCNCCCN)c2c1.Cl | 28 |  | 
11 | Cl.c1ccc2c(NCCCN3CCN(CCCNc4c5ccccc5nc5ccccc45)CC3)c3ccccc3nc2c1 | 2 | 24 | 
12 | COc1ccc2nc3cc(Cl)ccc3c(NCCCNCCCNc3c4ccccc4nc4ccccc34)c2c1.Cl | 3 | 66 | 
13 | COc1ccc2nc3cc(Cl)ccc3c(NCCCN3CCN(CCCNc4c5ccc(Cl)cc5nc5ccc(OC)cc45)CC3)c2c1.Cl | 43 |  | 
14 | Cl.c1ccc2c(NCCCNCCCNc3c4ccccc4nc4ccccc34)c3ccccc3nc2c1 | 31 | 103 | 
15 | COc1ccc2nc3cc(Cl)ccc3c(NCCCN3CCN(CCCNc4c5ccccc5nc5ccccc45)CC3)c2c1.Cl | 20 | 50 | 
16 | Cl.NCCCN1CCN(CCCNc2c3ccccc3nc3ccccc23)CC1 | 3 | 39 | 
17 | COc1ccc2nc3cc(Cl)ccc3c(NCCCNCCCNc3c4ccc(Cl)cc4nc4ccc(OC)cc34)c2c1.Cl | 0 | 85 | 16
18 | Cl.Cl.NCCCCCCNc1c2ccccc2nc2ccccc12 | 95 |  | 
